Data from ChEMBL document CHEMBL3108674, “6-Alkoxy-5-aryl-3-pyridinecarboxamides, a new series of bioavailable cannabinoid receptor type 1 (CB1) antagonists including peripherally selective compounds” (J Med Chem, 2013).

Key:
Cannabinoid receptor 2 = Cannabinoid receptor 2 (Homo sapiens, UniProt P34972); assay: Displacement of [3H]CP55940 from human CB2 receptor expressed in CHOK1 cells after 1 hr by liquid scintillation counting analysis; assay type: cell-based, CHO-K1
How it was run: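 Membranes from butyrate-treated (5 mM, 24 h) CHO-K1 cells stably expressing human CB2, incubated with 0.3 nM [3H]CP55940 and increasing ligand concentrations, 60 min, 30 °C, pH 7.4 Tris buffer with 0.1% fatty acid-free BSA and 1% DMSO; nonspecific binding with 10 μM CP55940; filtration, scintillation counting; tested in triplicate.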

Cannabinoid receptor 1 = Cannabinoid receptor 1 (Homo sapiens, UniProt P21554); assay: Displacement of [3H]CP55940 from human CB1 receptor expressed in CHOK1 cells after 1 hr by liquid scintillation counting analysis; assay type: cell-based, CHO-K1
Chain of Cannabinoid receptor 1 (P21554 whole entry): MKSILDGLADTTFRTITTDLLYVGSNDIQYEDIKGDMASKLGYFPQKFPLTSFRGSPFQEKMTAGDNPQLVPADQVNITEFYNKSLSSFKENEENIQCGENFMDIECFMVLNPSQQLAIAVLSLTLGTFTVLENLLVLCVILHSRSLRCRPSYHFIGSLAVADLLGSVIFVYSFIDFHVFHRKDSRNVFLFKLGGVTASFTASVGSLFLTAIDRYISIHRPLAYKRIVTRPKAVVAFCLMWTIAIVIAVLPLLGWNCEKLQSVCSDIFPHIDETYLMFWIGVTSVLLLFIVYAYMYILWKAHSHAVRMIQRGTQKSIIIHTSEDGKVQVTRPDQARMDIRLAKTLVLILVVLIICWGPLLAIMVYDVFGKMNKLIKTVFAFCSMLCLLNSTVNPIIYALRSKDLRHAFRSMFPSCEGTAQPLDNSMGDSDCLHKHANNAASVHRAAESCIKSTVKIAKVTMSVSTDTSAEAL

Liver microsome = assay: Clearance in rat liver microsomes at 2 uM by LC-MS/MS analysis; assay type: ADME
How it was run: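 Rat liver microsomes at 0.5 mg/mL were incubated with 2 μM compound (final) and an NADPH-regenerating system. Aliquots were taken at 1, 3, 6, 9, 15, 25, 35 and 45 min and quenched in acetonitrile containing internal standard. Depletion was measured by LC-MS/MS. Clmic = −slope × 1000 / protein concentration (mg/mL), not corrected for microsomal protein binding.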

Chain of Cannabinoid receptor 2 (P34972 whole entry): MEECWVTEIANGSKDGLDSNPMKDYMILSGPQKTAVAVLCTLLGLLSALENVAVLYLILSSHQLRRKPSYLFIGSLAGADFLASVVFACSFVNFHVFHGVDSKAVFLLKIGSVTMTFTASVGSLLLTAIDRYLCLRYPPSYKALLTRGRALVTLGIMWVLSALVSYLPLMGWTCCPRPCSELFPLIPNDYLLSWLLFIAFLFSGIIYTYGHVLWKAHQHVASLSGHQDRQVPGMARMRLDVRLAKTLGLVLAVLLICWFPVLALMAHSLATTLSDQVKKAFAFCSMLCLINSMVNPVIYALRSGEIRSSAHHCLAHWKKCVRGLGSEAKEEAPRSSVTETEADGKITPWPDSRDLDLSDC

SMILES	Ki (Cannabinoid receptor 2)	Ki (Cannabinoid receptor 1)	CLH (Liver microsome)	IC50 (Cannabinoid receptor 2)	IC50 (Cannabinoid receptor 1)
NS(=O)(=O)c1ccc(-c2cc(C(=O)N[C@@H]3CCCC[C@H]3O)cnc2OCC2CC2)cc1	> 10 µM	> 10000 nM	–	–	–
O=C(N[C@@H]1CCCC[C@H]1O)c1cnc(OCc2ncccn2)c(-c2ccc(Cl)cc2)c1	> 10 µM	51.6 nM	12 µL/min/mg	–	–
O=C(N[C@@H]1CCCC[C@H]1O)c1cnc(OCC2CC2)c(-c2ccccc2Cl)c1	> 10 µM	190 nM	–	–	–
O=C(N[C@@H]1CCCC[C@@H]1O)c1cnc(OCC2CC2)c(-c2ccc(Cl)cc2)c1	> 5 µM	186 nM	163 µL/min/mg	–	–
O=C(N[C@@H]1CCCC[C@H]1O)c1cnc(OCc2cccnc2)c(-c2ccc(Cl)cc2)c1	> 10 µM	23.5 nM	374 µL/min/mg	–	–
CC(C)Oc1ncc(C(=O)N[C@@H]2CCCC[C@H]2O)cc1-c1ccc(Cl)cc1	> 10 µM	1070 nM	–	–	–
O=C(N[C@@H]1CCCC[C@H]1O)c1cc(-c2ccc(Cl)cc2)c(OCC2CC2)nn1	> 3 µM	> 5000 nM	–	–	–
O=C(N[C@@H]1CCCC[C@H]1O)c1cnc(OC2CCCC2)c(-c2cc(C(F)(F)F)ccc2Cl)c1	–	–	367 µL/min/mg	2390 nM	395 nM
O=C(N[C@@H]1CCCC[C@H]1O)c1cnc(OCc2ccccn2)c(-c2ccc(Cl)cc2)c1	> 10 µM	139 nM	44 µL/min/mg	–	–
O=C(N[C@@H]1CCCC[C@H]1O)c1cnc(OCC2CC2)c(-c2cc(C(F)(F)F)ccc2Cl)c1	2.08 µM	67.7 nM	59 µL/min/mg	–	–
O=C(N[C@@H]1CCCC[C@H]1O)c1cnc(OCC2CC2)c(-c2ccc(C(F)(F)F)cc2)c1	> 10 µM	18.5 nM	–	–	–
C[C@](O)(CNC(=O)c1cnc(OCC2CC2)c(-c2ccc(Cl)cc2)c1)C1CC1	> 10 µM	34.3 nM	2.4 µL/min/mg	–	–
O=C(N[C@H]1CCCC[C@H]1O)c1cnc(OCC2CC2)c(-c2ccc(Cl)cc2)c1	> 7 µM	104 nM	111 µL/min/mg	–	–
O=C(N[C@@H]1CCCC[C@H]1O)c1cnc(OCC2CC2)c(-c2ccc(OC(F)(F)F)cc2)c1	> 10 µM	23.6 nM	0 µL/min/mg	–	–
COc1ccc(-c2cc(C(=O)N[C@@H]3CCCC[C@H]3O)cnc2OCC2CC2)cc1	> 10 µM	66.4 nM	–	–	–
O=C(N[C@@H]1CCCC[C@H]1O)c1cnc(OCc2ccncc2)c(-c2ccc(Cl)cc2)c1	> 10 µM	58.7 nM	118 µL/min/mg	–	–
O=C(N[C@@H]1CCCC[C@H]1O)c1cnc(OCC2CC2)c(-c2ccc(Cl)cc2)n1	0.801 µM	25.8 nM	–	–	–
O=C(N[C@@H]1CCCC[C@H]1O)c1cnc(CCC2CC2)c(-c2ccc(Cl)cc2)c1	> 10 µM	16.7 nM	1503 µL/min/mg	–	–
O=C(N[C@@H]1CCCC[C@H]1O)c1cnc(OCC2CC2)c(-c2cccc(Cl)c2)c1	> 5 µM	129 nM	–	–	–
O=C(N[C@@H]1CCCC[C@H]1O)c1cnc(OC2CCC2)c(-c2ccc(Cl)cc2)c1	> 10 µM	208 nM	210 µL/min/mg	–	–
